Assay results published in ChEMBL document CHEMBL2202989, “New adamantane phenylalkylamines with σ-receptor binding affinity and anticancer activity, associated with putative antagonism of neuropathic pain” (J Med Chem, 2012).

Columns and labels:
[1] = (§1) Growth inhibition of human NHDF cells after 48 hrs by SRB assay; type: cell-based; conditions: NHDF cells
Summary of the method: (§2)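 Cells grown in RPMI 1640 with 5% heat-inactivated FCS, 2 mM L-glutamine and antibiotics, 37 °C, 5% CO2. Seeded at 3500–30000 cells/well and left 24 h before dosing. DMSO solutions added at 10-fold dilutions from 100 to 0.01 μM for 48 h. Cells TCA-fixed and SRB-stained, absorbance read at 540 nm; GI50 derived against the time-zero plate.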

NHDF = assay: as §1; type: cell-based; conditions: nhdf, 48 h; summary of the method: as §2
[2] = Growth inhibition of human MSC cells after 48 hrs by SRB assay; type: cell-based; summary of the method: as §2
[3] = (§3) Growth inhibition of human HUVEC cells after 48 hrs by SRB assay; type: cell-based; conditions: HUVEC cells; summary of the method: as §2
HUVEC = assay: as §3; type: cell-based; conditions: huvec, 48 h; summary of the method: as §2
BXPC-3 = assay: Growth inhibition of human BxPC3 cells after 48 hrs by SRB assay; type: functional; conditions: BXPC-3, 48 h; summary of the method: as §2
SK-HEP1 = assay: Growth inhibition of human SKHEP1 cells after 48 hrs by SRB assay; type: functional; conditions: SK-HEP1, 48 h; for CC50: read-out: LC50 (the source's name); summary of the method: as §2
HL-60(TB) = assay: Growth inhibition of human HL-60(TB) cells after 48 hrs by SRB assay; type: functional; conditions: HL-60, 48 h; for CC50: read-out: LC50 (the source's name)
Summary of the method: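 Cells kept in RPMI 1640 with 5% FCS at 37 °C, 5% CO2, and seeded 24 h before dosing. Compound given from DMSO at 10-fold dilutions, 100 to 0.01 μM, for 48 h. Cells fixed with TCA, stained with SRB, absorbance read at 540 nm. GI50 taken from a time-zero plate.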

MIA PaCa-2 = assay: Growth inhibition of human MIAPaCa2 cells after 48 hrs by SRB assay; type: functional; conditions: MIA PaCa-2, 48 h; for CC50: read-out: LC50 (the source's name); summary of the method: as §2
OVCAR-5 = assay: Growth inhibition of human OVCAR5 cells after 48 hrs by SRB assay; type: functional; conditions: OVCAR-5, 48 h; for CC50: read-out: LC50 (the source's name); summary of the method: as §2
U-251 = assay: Growth inhibition of human U251 cells after 48 hrs by SRB assay; type: functional; conditions: U-251, 48 h; for CC50: read-out: LC50 (the source's name); summary of the method: as §2
PC-3 = assay: Growth inhibition of human PC3 cells after 48 hrs by SRB assay; type: functional; conditions: PC-3, 48 h; for CC50: read-out: LC50 (the source's name); summary of the method: as §2
MCF7 = assay: Growth inhibition of human MCF7 cells after 48 hrs by SRB assay; type: functional; conditions: MCF7, 48 h; for CC50: read-out: LC50 (the source's name); summary of the method: as §2
DU-145 = assay: Growth inhibition of human DU145 cells after 48 hrs by SRB assay; type: functional; conditions: DU-145, 48 h; for CC50: read-out: LC50 (the source's name); summary of the method: as §2
HCT-15 = assay: Growth inhibition of human HCT15 cells after 48 hrs by SRB assay; type: functional; conditions: HCT-15, 48 h; for CC50: read-out: LC50 (the source's name); summary of the method: as §2
IGROV-1 = assay: Growth inhibition of human IGROV1 cells after 48 hrs by SRB assay; type: functional; conditions: IGROV-1, 48 h; summary of the method: as §2

SMILES | GI50 at 48 h [1] | LC50 (NHDF) | TGI (NHDF) | TGI [2] | GI50 at 48 h [3] | LC50 (HUVEC) | TGI (HUVEC) | GI50 (BXPC-3) | LC50 (BXPC-3) | TGI (BXPC-3) | GI50 (SK-HEP1) | TGI (SK-HEP1) | CC50 (SK-HEP1) | GI50 (U-251) | TGI (U-251) | CC50 (U-251) | GI50 (PC-3) | TGI (PC-3) | CC50 (PC-3) | GI50 (MCF7) | also measured
c1ccc(C(c2ccc(CN3CCCCC3)cc2)C23CC4CC(CC(C4)C2)C3)cc1 (centres undefined) | 23.7 µM | 81.19 µM | 52.5 µM | 20.1 µM | 5.11 µM | 72.47 µM | 21.7 µM | 15.8 µM | 0.0874 µM | 51.6 µM | 7.46 µM | 38.4 µM | 0.0822 µM | 8.6 µM | 40.2 µM | 0.0758 µM | 6.07 µM | 26.2 µM | 0.0813 µM | 8.89 µM | GI50 (HL-60(TB)): 0.00591 µM; TGI (HL-60(TB)): 0.0729 µM; CC50 (HL-60(TB)): 0.1 µM; GI50 (MIA PaCa-2): 7.98 µM; TGI (MIA PaCa-2): 43.2 µM; CC50 (MIA PaCa-2): 0.0813 µM; GI50 (OVCAR-5): 31.1 µM; TGI (OVCAR-5): 60.8 µM; CC50 (OVCAR-5): 0.0915 µM; TGI (MCF7): 43 µM; CC50 (MCF7): 0.0806 µM; GI50 (DU-145): 8.98 µM; TGI (DU-145): 47.3 µM; CC50 (DU-145): 0.089 µM; GI50 (HCT-15): 8.8 µM; TGI (HCT-15): 79 µM; CC50 (HCT-15): 0.1 µM
c1ccc(C(c2ccc(CN3CCNCC3)cc2)C23CC4CC(CC(C4)C2)C3)cc1 (centres undefined) | 3.66 µM | 9.73 µM | 6.69 µM | 3.14 µM | 2.91 µM | 17.43 µM | 5.98 µM | 4.3 µM | 0.00951 µM | 6.9 µM | 3.51 µM | 6.17 µM | 0.00884 µM | 3.41 µM | 5.92 µM | 0.00843 µM | 3.89 µM | 7.52 µM | 0.0692 µM | 2.45 µM | GI50 (HL-60(TB)): 0.00448 µM; TGI (HL-60(TB)): 0.00759 µM; CC50 (HL-60(TB)): 0.1 µM; TGI (MCF7): 5.51 µM; CC50 (MCF7): 0.00857 µM; GI50 (DU-145): 4.23 µM; TGI (DU-145): 17.8 µM; CC50 (DU-145): 0.0392 µM; GI50 (HCT-15): 3.28 µM; TGI (HCT-15): 5.76 µM; CC50 (HCT-15): 0.00824 µM
c1ccc(C(c2ccc(CCN3CCCCC3)cc2)C23CC4CC(CC(C4)C2)C3)cc1 (centres undefined) | 18.6 µM | 99.34 µM | 59 µM | 18.3 µM | 5.31 µM | 100 µM | 9.33 µM | 64.7 µM | 0.1 µM | 100 µM | 8.61 µM | 58.2 µM | 0.1 µM | 24.8 µM | 55.8 µM | 0.0867 µM | 11.6 µM | 41.2 µM | 0.092 µM | 6.93 µM | GI50 (MIA PaCa-2): 35.5 µM; TGI (MIA PaCa-2): 63.3 µM; CC50 (MIA PaCa-2): 0.0911 µM; GI50 (OVCAR-5): 37.3 µM; TGI (OVCAR-5): 67.8 µM; CC50 (OVCAR-5): 0.0977 µM; GI50 (IGROV-1): 17.7 µM; TGI (IGROV-1): 43.7 µM; CC50 (IGROV-1; read-out: LC50 (the source's name)): 0.0687 µM; TGI (MCF7): 42.4 µM; CC50 (MCF7): 0.0985 µM; GI50 (HCT-15): 9.12 µM; TGI (HCT-15): 43.7 µM; CC50 (HCT-15): 0.082 µM
CCN1CCN(Cc2ccc(C(c3ccccc3)C34CC5CC(CC(C5)C3)C4)cc2)CC1 (centres undefined) | 6.59 µM | 100 µM | 66.8 µM | 4.61 µM | 1.14 µM | 9.54 µM | 5.34 µM | 4.33 µM | 0.00935 µM | 6.84 µM | 5.9 µM | 24.3 µM | 0.0902 µM | 4.33 µM | 7.8 µM | 0.0685 µM | 7 µM | 7.9 µM | 0.0624 µM | 2.26 µM | GI50 (HL-60(TB)): 0.00433 µM; TGI (HL-60(TB)): 0.00775 µM; CC50 (HL-60(TB)): 0.1 µM; GI50 (MIA PaCa-2): 8.24 µM; TGI (MIA PaCa-2): 43.7 µM; CC50 (MIA PaCa-2): 0.0886 µM; GI50 (OVCAR-5): 18.1 µM; TGI (OVCAR-5): 43.8 µM; CC50 (OVCAR-5): 0.07 µM; TGI (MCF7): 5.92 µM; CC50 (MCF7): 0.00958 µM; GI50 (DU-145): 5.73 µM; TGI (DU-145): 46.1 µM; CC50 (DU-145): 0.1 µM; GI50 (HCT-15): 3.36 µM; TGI (HCT-15): 6.36 µM; CC50 (HCT-15): 0.0094 µM
